Assay results taken from ChEMBL document CHEMBL4765386, “Discovery of tertiary amide derivatives incorporating benzothiazole moiety as anti-gastric cancer agents in vitro via inhibiting tubulin polymerization and activating the Hippo signaling pathway” (Eur J Med Chem, 2020).
Activity calls are given as the source filed them.

Tests used:
MGC-803 = experiment: Inhibition of tubulin polymerization in human MGC-803 cells assessed as decrease in microtubule formation at 20 to 60 nmol/L by DAPI staining based microscopic analysis; format: cell-based; settings: dose 20-60 nmol/L
How it was run: (§1)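 Cells cultured in RPMI-1640 with 10% FBS at 37 °C, 5% CO2, treated 48 h with 20, 40 and 60 nM; stained for β-tubulin (green) and nuclei (blue) and examined by microscopy.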

SGC-7901 [1] = experiment: Inhibition of tubulin polymerization in human SGC-7901 cells assessed as decrease in filamentous structure at 20 to 60 nmol/L by DAPI staining based microscopic analysis; format: cell-based; settings: dose 20-60 nmol/L; how it was run: as §1
SGC-7901 [2] = experiment: Induction of apoptosis in human SGC-7901 cells assessed as increase in caspase-9 cleavage at 20 to 60 nM incubated for 48 hrs by Western blot analysis; format: functional, cell-based; settings: dose 20-60 nM
How it was run: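 Cells grown in RPMI-1640 with 10% FBS, penicillin/streptomycin at 37 °C, 5% CO2. Exposure to 20, 40 or 60 nM for 48 h alongside DMSO control. Lysates denatured, resolved by SDS-PAGE, transferred to PVDF, blocked, then probed with primary and secondary antibodies.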

Measured: Activity

COc1ccc(CN(C(=O)CSc2nc3ccccc3s2)c2cc(OC)c(OC)c(OC)c2)cc1O
active: all assays above
